# Bioassay records (PubChem BioAssay)
# The list is not random: actives were taken first. Their share in the collection is about 2.7%.
# Wee1 degr inh – inhibitors of human Wee1 degradation. AID 1321. P30291. reporter increase, % at 5 µM. 220,000 compounds, 1.2% hits. HeLa Luc-Wee1K328M stability, luciferase luminescence; 100% = proteasome inhibitor MG132 effect;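 active = activation above the mean of all tested compounds plus 3 SD, set per screening run, cut at about 8.8% in these data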;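 note: cells exposed to compound for 20 h before luminescence read; 0% = DMSO alone and 100% = MG132 at 30 µM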
# Target sequence (P30291 whole entry K328M): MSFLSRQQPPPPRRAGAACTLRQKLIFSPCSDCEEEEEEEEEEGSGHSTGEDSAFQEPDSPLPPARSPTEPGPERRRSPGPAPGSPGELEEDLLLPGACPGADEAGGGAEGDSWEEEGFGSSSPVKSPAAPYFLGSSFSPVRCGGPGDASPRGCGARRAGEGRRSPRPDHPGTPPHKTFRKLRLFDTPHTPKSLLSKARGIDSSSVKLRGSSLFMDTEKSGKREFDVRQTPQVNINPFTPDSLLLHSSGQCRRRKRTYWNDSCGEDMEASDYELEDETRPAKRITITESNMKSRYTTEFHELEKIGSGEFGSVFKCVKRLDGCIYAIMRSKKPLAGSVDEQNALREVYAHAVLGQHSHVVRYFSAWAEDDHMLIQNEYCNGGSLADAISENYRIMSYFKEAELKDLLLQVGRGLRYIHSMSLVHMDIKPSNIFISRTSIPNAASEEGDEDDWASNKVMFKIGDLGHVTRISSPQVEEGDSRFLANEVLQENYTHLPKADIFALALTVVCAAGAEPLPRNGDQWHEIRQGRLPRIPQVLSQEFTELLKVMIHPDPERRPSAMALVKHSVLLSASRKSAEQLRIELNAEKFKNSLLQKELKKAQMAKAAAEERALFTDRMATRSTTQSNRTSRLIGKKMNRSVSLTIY
# 14-3-3 Bad PPI – disrupts binding of bovine 14-3-3 zeta to phospho-Bad peptide | P63103 | TR-FRET 14-3-3zeta/Dy647-pBad peptide displacement, 1 h | AID 781 | inhibition, % at 21.7 µM | 220,000 compounds, 0.71% hits;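 active = inhibition above about 70%, limit read from the data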;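 note: 0% = full 14-3-3 plus peptide FRET controls and 100% = background without 14-3-3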
# TbHK1 inh – blocks Trypanosoma brucei hexokinase 1 activity. inhibition, % at 10 µM. AID 1430. 220,000 compounds, 0.11% hits. recombinant TbHK1, G6PDH-coupled NADH A340;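 active = inhibition of 50% or more in the single-dose primary screen; inactive = inhibition below 50%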
# Mdm2 ligase inh – Mdm2 E3 ligase (human) inhibition. cell-based MDM2 ubiquitination luciferase reporter, 2 h; 0 = plate control, 100 = twice control, blank-subtracted. 210,000 compounds, 0.11% hits. AID 1230. signal enhancement, % at 5 µM. Q00987;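 active = signal enhancement of 30% or more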;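 note: luminescence tracks abundance of the self-degrading MDM2-luciferase fusion protein; higher signal means inhibition of MDM2 E3 ligase activity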
#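 Assay system: mammalian cells stably expressing self-ubiquitinating, self-degrading MDM2 E3–luciferase fusion. Quantity: 2000 cells in each well. Medium: DMEM culture medium. Compound dosing: single-point 5 µM. Timing: cell settling 4 h, compound treatment 2 h, both 37 °C. Technique: luciferase luminescence. Read-out basis: percent signal gain over controls, blank-subtracted. Benchmarks: plate controls and plate blanks.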
# Hck-Nef inh – inhibitors of human Hck kinase activated by Nef | P08631 | Recombinant Hck-YEEI plus Nef, Z-Lyte FRET kinase assay | inhibition, % at 20 µM | 220,000 compounds, 0.68% hits;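 active = Hck-Nef kinase inhibition above about 50%, limit read from the data; inactive = inhibition below that limit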;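 note: 0% = DMSO with Hck plus Nef and 100% = Hck alone without Nef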
# * hit, by the source's call; · = no result shown; [ ] = another dose, or the depositor's remark.
SMILES,Wee1 degr inh,14-3-3 Bad PPI,TbHK1 inh,Mdm2 ligase inh,Hck-Nef inh
CCOC(=O)C1(Cc2cccc(OC)c2)CCN(Cc2cccn2-c2ccccn2)CC1,-2,-6,3,-11,-6
COC(=O)CC1C(=O)NCCN1C(=O)c1sc2ccccc2c1Cl (stereo not given),-4,2,0,-20,-5
Cc1c(C(=O)/C=C/N(C)C)nnn1-c1ccc(F)c(Cl)c1,10*,-3,-49,-5,11
Cn1c(=O)c2c(nc(N/N=C/c3ccc(OC(=O)c4ccco4)cc3)n2Cc2ccccc2)n(C)c1=O,-2,0,25,-2,4
Nc1ccc(-c2nc3ccc(C(=O)O)cc3s2)cc1,-6,10,-54,-93,115*
Cc1ccc2nc3sc(-c4nnc(-c5ccccc5[N+](=O)[O-])o4)c(N)c3cc2c1,0,88*[fluorescence artefact?],9,-16,7
COC(=O)c1ccccc1NC(=O)COC(=O)C1CCCCC1,-2,3,-8,·,28
CNc1nc(OCC(F)(F)F)nc(N2CCN(C34CC5CC(CC(C5)C3)C4)CC2)n1,3,·,4,·,2
Cc1nccn1CC(=O)N/N=C/c1ccccc1O,6,-1,-26,-6,-30
CC1=CC(=O)C=C(C)C1=NOc1ccc([N+](=O)[O-])cc1,0,74*,-20,-24,18
CC1CC(Nc2ccccc2N)=CC(=O)O1 (stereo not given),1,-5,0,-16,-20
CCOC(=O)C1CCCN(Cc2ccc3c(c2)OCO3)C1 (stereo not given),-3,75*,15,3,-23
NNc1nc(N)c2c(n1)-c1ccccc1CC21CCCC1,1,82*[fluorescence artefact?],-3,-8,5
Cc1cc(=O)n2[nH]c(C)c(-c3ccccc3)c2n1,2,6,-1,-13,-2
C=CCc1cc(C)ccc1OCCn1ccnc1,-3,72*,3,-12,-2
Cc1ccc(CSCC(=O)NCc2ccco2)cc1,2,89*,5,-3,10
COc1ccc(Nc2nc(-c3cccs3)cs2)c(OC)c1,8,78*,0,-6,-11
O=C(CCC(=O)OCc1ccc(C(=O)Oc2ccccc2)cc1)Nc1cccc2ccccc12,1,8,-3,9,1
COc1cccc(N2CCN(C3C4CC5CC(C4)CC3C5)CC2)c1 (stereo not given),-2,88*,8,·,-15
CCCc1nc(-c2cc3ccccc3[nH]c2=O)no1,-1,96*,-27,5,11
COc1ccc(N2CCN(c3oc(COc4ccccc4Cl)nc3C#N)CC2)cc1,9.6*,9,6,-14,-2
O=C(COC(=O)c1ccc(Cl)nc1)Nc1ncc(Cl)cc1Cl,-3,1,4,4,-22
Cc1ccc(S(=O)(=O)NCC(=O)NCC(=O)OCC(=O)N2CC(=O)Nc3ccccc32)cc1C,0,-16,0,-9,25
CCCCCCCCOC(=O)c1c(CSC(=N)N)n(C)c2cc(Br)c(OC(C)=O)cc12,3,85*,24,-9,-37
O=C(NC(NC(=S)Nc1ccccc1Cl)C(Cl)(Cl)Cl)c1cccc(Cl)c1 (stereo not given),-2,2,-1,-9,4
SMILES,Wee1 degr inh,14-3-3 Bad PPI,TbHK1 inh,Mdm2 ligase inh,Hck-Nef inh
O=C1OC(C(=O)NCc2ccccc2)Cc2ccccc21 (stereo not given),2,74*,3,-7,0
O=C(Nc1ccc2c(c1)OCCO2)c1ccc(Br)o1,9.4*,-1,-8,-40,-1
O=C(Nc1ccncc1)c1ccc(F)cc1,1,-5,-3,-10,0
Cc1nn2c(COc3ccc(NC(=O)C(C)C)cc3)nnc2c2ccccc12,-4,85*,-3,-2,9
O=C(NN1C(=O)c2ccccc2NC1c1ccco1)c1ccc([N+](=O)[O-])cc1 (stereo not given),-2,-5,-8,-7,-4
Cc1cc(NC(=S)Nc2ccccc2)ccc1Br,-1,-2,3,-18,1
O=C(Nc1ccc(F)cc1)c1ccc(-n2ccnc2)nc1,1,86*,2,-14,0
COc1ccc(N(CC(O)CN2C(=O)NC(C)(C)C2=O)S(=O)(=O)c2ccc(C)cc2)cc1 (stereo not given),-2,4,-9,0,0
